Published values gathered from unrelated publications.
Compare with care: the assays were run in different laboratories.
Target: Serine/threonine-protein kinase PLK1 (PLK1, Homo sapiens, UniProt P53350)

Compound	assay	test system	conditions	quantity	value
CSc1nc(C)c(-c2ccnc(Nc3ccc(N4CCOCC4)cc3)c2)[nH]1	enzyme activity, inhibitor		10 µM	inhibition	6.3%
O=C1Nc2ccc(Cl)cc2C1=Cc1cc(Cl)c(O)c(Cl)c1	cell-free assay		0.5 µM	remaining signal	99.8%
CCOc1cc(-c2nncn2C)ccc1Nc1ncc2cc(C)nc(NCC(C)(C)C)c2n1	enzyme activity, inhibitor, FRET		1 µM	inhibition	17%
Cc1cc(NC(=O)c2cccc3cc(-c4cccc5[nH]nc(N)c45)ccc23)ccc1F	enzyme activity, inhibitor		0.1 µM	activity vs control	92%
Nc1ncnc2occ(-c3ccc(NC(=O)Nc4cc(C(F)(F)F)ccc4F)cc3)c12	cell-free assay, inhibitor		20 µM	remaining signal	100%
Cc1[nH]c(/C=C2\C(=O)Nc3ccc(F)cc32)c(C)c1C(=O)N[C@H]1CCN(C(=O)N(C)C)C1	enzyme activity, inhibitor		1 µM	remaining activity	122%
CC(C)(O)[C@H]1CC[C@H](Nc2ccc3ncc(-c4cccc(C(F)(F)F)c4)n3n2)CC1	enzyme activity, inhibitor		1 µM	remaining activity	94.4%
FC(F)(F)Oc1cccc(-c2cnc3ccc(-c4ccncc4)nn23)c1	enzyme activity, inhibitor, radiometric		1 µM	activity vs control	93%
Cn1cc(Cl)c2c(Oc3c(F)cc(Nc4cc(Cl)nc(N)n4)cc3F)ccnc21	cell-free assay, competition with immobilised ligand		0.1 µM	remaining binding	83%
O=C(CSc1nc2nccnc2c(=O)n1CCc1ccccc1)Nc1nccs1	enzyme activity, inhibitor		10 µM	inhibition	8%
CC(C)(C)c1nc2c(s1)c1nc(N)ncc1c1ccc(NS(=O)(=O)c3c(F)cccc3F)c(F)c12	enzyme activity, inhibitor, radiometric		1 µM	remaining activity	101%
CCN(CC)CCNC(=O)c1c(C)[nH]c(/C=C2\C(=O)Nc3ccc(F)cc32)c1C	enzyme activity, inhibitor		1 µM	remaining activity	110%
COc1cc(Cl)c(C(=O)N[C@@H](CN[C@H]2CC[C@@H](N)CC2)Cc2ccc(C#N)cc2)cc1-c1ccc(CN[C@H](C)c2ccc(C)cc2)o1	enzyme activity, inhibitor		1 µM	remaining activity	94%
CN(C)C1CCN(CC#Cc2nn(C3CCCC3)c3nc(NCc4ccccc4)ncc23)C1 (stereo not drawn)	enzyme activity, inhibitor, FRET		1 µM	inhibition	-5%
COc1cc(Nc2c(C#N)cnc3cc(OCCCN4CCN(C)CC4)c(OC)cc23)c(Cl)cc1Cl	cell-free assay		0.5 µM	remaining signal	93.8%
Oc1cccc(-c2nc(N3CCOCC3)c3oc4ncccc4c3n2)c1	enzyme activity, inhibitor		10 µM	remaining activity	93%
Cn1nc(C(=O)NCc2ccc(C(=O)O)cc2)cc1-c1ccc2[nH]ccc2c1	cell-free assay, competition with immobilised ligand		0.1 µM	remaining binding	95%

Compound	assay	test system	conditions	quantity	value
O=C(Nc1cnn(-c2csc(C(=O)NC3COC3)c2)c1)Nc1c(F)cccc1Cl	enzyme activity, inhibitor		5 µM	remaining activity	95.5%
Cc1ccc(C(=O)Nc2ccc(CN3CCN(C)CC3)c(C(F)(F)F)c2)cc1C#Cc1cnc2cccnn12	enzyme activity, inhibitor		23.5 nM	remaining activity	96%
O=C(Nc1ccc(Oc2ccc(F)cc2)cc1)N1CCc2ncccc2[C@H]1c1ccc(F)cc1	cell-free assay, competition with immobilised ligand		1 µM	remaining binding	78%
CCN1CCN(Cc2ccc(NC(=O)c3ccc(C)c(Oc4ccnc5[nH]ccc45)c3)cc2C(F)(F)F)CC1	target engagement in cells, inhibitor, chemoproteomics	Huh-7	10 µM	inhibition	-35%
COc1cc(Nc2cnc(C#N)c(O[C@H](C)CN(C)C)n2)ncc1-c1cnn(C)c1	enzyme activity, inhibitor, radiometric		10 µM	remaining activity	104%
CS(=O)(=O)CCNCc1ccc(-c2ccc3ncnc(Nc4ccc(OCc5cccc(F)c5)c(Cl)c4)c3c2)o1	cell-free assay		0.5 µM	remaining signal	99%
Cc1cc(-n2nc(Cc3cc(F)cc(C(F)(F)F)c3)nc2C)ccc1C(N)=O	cell-free assay, competition with immobilised ligand		1 µM	remaining binding	100%
CC(C)(C)C(=O)c1sc(NC2CCCCC2)nc1N	enzyme activity, inhibitor		10 µM	remaining activity	93%
CNCc1ccccc1-c1csc([C@@H](C)Nc2nc(C)nc3cc(OC)c(OC)cc23)c1	cell-free assay, competition with immobilised ligand		1 µM	remaining binding	80%
O=C1NC(=O)c2cc(Nc3ccc(F)cc3)c(Nc3ccc(F)cc3)cc21	cell-free assay		0.5 µM	remaining signal	99.9%
Cc1nc(C2CCN(C(=O)c3ccc(OC(F)(F)F)cc3N)CC2)c2ncc(N3CCN(C)CC3)cc2n1	cell-free assay, competition with immobilised ligand		1 µM	remaining binding	79%
FC(F)c1nc2ccccc2n1-c1nc(N2CCOCC2)nc(N2CCOCC2)n1	enzyme activity, inhibitor		10 µM	remaining activity	75%
CNC(=O)Nc1ccc2c(c1)CC[C@@]21OC(=O)N(CC(=O)N(Cc2ccc(F)cc2)[C@@H](C)C(F)(F)F)C1=O	cell-free assay, competition with immobilised ligand		1 µM	remaining binding	63%
COc1cc2ncnc(Nc3ccc(Oc4ccccc4)c(C)c3C)c2cc1OC	enzyme activity, inhibitor		1 µM	inhibition	-1%
O=C(Nc1cnn(-c2csc(C(=O)NC3COC3)c2)c1)Nc1ccccc1Cl	enzyme activity, inhibitor		5 µM	remaining activity	97%
O=C(Nc1cccnn1)N1CC(C/C=C/c2cncc(Oc3ccc(C(F)(F)F)cn3)n2)C1	cell-free assay, competition with immobilised ligand		1 µM	remaining binding	87%
